Experimental data reported in ChEMBL document CHEMBL1138793, “A three-dimensional in silico pharmacophore model for inhibition of Plasmodium falciparum cyclin-dependent kinases and discovery of different classes of novel Pfmrk specific inhibitors” (J Med Chem, 2004).
Several values for one entry are separate records, joined by “and”; a condition that tells them apart may be missing. Equal entries are not always repeated.

molecular target: T1, Protein kinase Pfmrk (Plasmodium falciparum, UniProt P90584); experiment: Inhibition of Plasmodium falciparum cyclin-dependent kinase
T1 sequence (P90584 whole entry): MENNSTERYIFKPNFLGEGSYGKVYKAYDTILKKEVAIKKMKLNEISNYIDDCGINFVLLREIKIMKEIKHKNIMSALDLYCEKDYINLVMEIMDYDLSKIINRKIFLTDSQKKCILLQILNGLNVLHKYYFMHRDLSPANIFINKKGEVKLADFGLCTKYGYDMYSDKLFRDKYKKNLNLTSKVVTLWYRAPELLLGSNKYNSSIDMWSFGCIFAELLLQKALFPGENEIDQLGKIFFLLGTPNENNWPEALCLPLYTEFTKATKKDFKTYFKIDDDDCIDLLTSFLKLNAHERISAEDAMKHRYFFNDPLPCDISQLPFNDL
Procedure, shortened: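 Recombinant 6xHIS-tagged Plasmodial CDK (3.0 μg) expressed in E. coli, assayed with 2.0 μg GST-tagged cyclin Pfcyc-1 and 5.0 μg RNA polymerase II CTD substrate in 40 mM Hepes pH 7.5, 30 mM MnCl₂, 2.0 mM DTT. Enzyme and compound preincubated 5 min at 30 °C. Reaction started with [γ-32P]ATP plus 12.5 μM ATP, run 35 min at 30 °C. Filter plate washed with phosphoric acid, counted by scintillation. Triplicates; IC50 from concentration range.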

| Compound | IC50 |
| --- | --- |
| Cc1cc(Cl)ccc1NC(=O)c1cccc([N+](=O)[O-])c1 | 69 µM |
| O=C1c2cc([N+](=O)[O-])ccc2-n2c1nc1ncccc1c2=O | 0.13 µM |
| COc1ccc2c(c1)/C(=C1\SC(=S)NC1=O)C(=O)N2 | 17.1 µM |
| O=S(=O)(O)c1cc(O)c(/N=N/c2ccc(O)cc2O)c2ccccc12 | 11 µM |
| CC1NN=C(c2ccccc2)C1[N+](=O)[O-] (stereo unspecified) | 394 µM |
| O=C1NC(=O)/C(=C2/C(=O)Nc3ccc(F)cc32)S1 | 30 µM |
| O=C(CCl)Nc1nc2c(Cl)cccc2s1 | 38 µM and 38.3 µM |
| O=C(Cl)c1c2c(nc3c(Cl)cc(Cl)cc13)-c1ccc(Cl)cc1CC2 | 25 µM |
| CN(C)CCCn1cc(C2=C(c3c[nH]c4ccccc34)C(=O)NC2=O)c2ccccc21 [GF-109203] | 24 µM |
| COc1ccc(-c2nnc(N(CCO)CCO)o2)cc1 | 35.8 µM |
| CCOC(=O)/C(=C\c1ccccn1)C(=O)c1ccc([N+](=O)[O-])cc1 | 61 µM |
| O=C1c2ccc(Cl)cc2-n2c1nc1ncccc1c2=O | 3.5 µM |
| Cn1cc(C(=O)C(C)(C)N)c2ccccc21 | 46.2 µM |
| O=C(/C=C/c1ccccn1)c1ccc([N+](=O)[O-])cc1 | 18 µM |
| O=[N+]([O-])c1cc(S(=O)(=O)Nc2ccc(C(F)(F)F)cc2)sc1Cl | 2.5 µM |
| O=C1/C(=C/c2ccccn2)CCc2ccccc21 | 17 µM |
| OC(c1cc(C(F)(F)F)nc2c(C(F)(F)F)cccc12)C1CCCCN1 (stereo unspecified) [MEFLOQUINE] | 12 µM |
| NNC(Cc1c[nH]c2ccccc12)C(=O)O (stereo unspecified) | 182 µM |

| Compound | IC50 |
| --- | --- |
| NC(=S)NC1(c2ccccc2)OC(=O)c2ccccc21 (stereo unspecified) | 70 µM |
| N#C/C(=C1\OC(=O)N(c2ccc(Cl)cc2)C1=O)c1ccc(Cl)cc1 | 14 µM |
| CCN(CC)CCCC(C)Nc1ccnc2cc(Cl)ccc12 (stereo unspecified) [CHLOROQUINE] | 150 µM |
| CCOC(=O)c1cc([N+](=O)[O-])ccc1Cl | 87 µM |
| O=c1cc(-c2ccc(O)cc2)oc2cc(O)cc(O)c12 [APIGENIN] | 7 µM |
| CN1C(=O)/C(=C\C(=O)c2ccc(Br)cc2)c2ccccc21 | 29 µM |
| O=C1c2cc(F)ccc2-n2c1nc1ncccc1c2=O | 4.7 µM |
| O=C1Nc2ccccc2/C1=C\c1ccc(C(F)(F)F)cc1 | 138 µM |
| Cc1ccc(C(=O)/C=C2\C(=O)Nc3ccc(Br)cc32)cc1 | 2.9 µM |
| O=C(/C=C/c1ccccc1)c1cccc([N+](=O)[O-])c1 | 10 µM |
| O=C(N=C(S)Nc1cc([N+](=O)[O-])ccc1O)c1ccc(Cl)cc1Cl | 10 µM |
| O=c1c(-c2ccc(O)cc2)coc2cc(O)cc(O)c12 [GENISTEIN] | 93 µM |
| O=c1c(O)c(-c2cc(O)c(O)c(O)c2)oc2cc(O)cc(O)c12 [MYRICETIN] | 157 µM |
| O=C1Nc2ccc([N+](=O)[O-])cc2/C1=C/c1ccccc1O | 35 µM |
| Cn1cnc2c(NCc3ccccc3)nc(NCCO)nc21 [OLOMOUCINE] | 1100 µM |
| O=C1Nc2ccccc2/C1=C/C(=O)c1ccccc1 | 4 µM |
| O=C1Nc2ccc([N+](=O)[O-])cc2C1=O [5-NITROISATIN] | 5.9 µM |
| CC(=O)Nc1ccc(C(=O)/C=C/c2ccccc2)cc1 | 17 µM |
